Source: ChEMBL document CHEMBL1914317, “Triazole ring-opening leads to the discovery of potent nonsteroidal 17β-hydroxysteroid dehydrogenase type 2 inhibitors” (Eur J Med Chem, 2011)
Active and inactive are the calls of the source. No cut-off for these calls is given here.

Tests used:
[1] = species on record: Homo sapiens; test: Selectivity ratio of IC50 for human placental 17beta-HSD1 to IC50 for human placental 17beta-HSD2
[2] = target: T1, Estrogen receptor (Homo sapiens) (UniProt P03372); test: Displacement of [3H]estradiol from human recombinant ERalpha assessed as relative binding affinity after 1 hr by liquid scintillation counting relative to estradiol
T1 sequence (whole entry): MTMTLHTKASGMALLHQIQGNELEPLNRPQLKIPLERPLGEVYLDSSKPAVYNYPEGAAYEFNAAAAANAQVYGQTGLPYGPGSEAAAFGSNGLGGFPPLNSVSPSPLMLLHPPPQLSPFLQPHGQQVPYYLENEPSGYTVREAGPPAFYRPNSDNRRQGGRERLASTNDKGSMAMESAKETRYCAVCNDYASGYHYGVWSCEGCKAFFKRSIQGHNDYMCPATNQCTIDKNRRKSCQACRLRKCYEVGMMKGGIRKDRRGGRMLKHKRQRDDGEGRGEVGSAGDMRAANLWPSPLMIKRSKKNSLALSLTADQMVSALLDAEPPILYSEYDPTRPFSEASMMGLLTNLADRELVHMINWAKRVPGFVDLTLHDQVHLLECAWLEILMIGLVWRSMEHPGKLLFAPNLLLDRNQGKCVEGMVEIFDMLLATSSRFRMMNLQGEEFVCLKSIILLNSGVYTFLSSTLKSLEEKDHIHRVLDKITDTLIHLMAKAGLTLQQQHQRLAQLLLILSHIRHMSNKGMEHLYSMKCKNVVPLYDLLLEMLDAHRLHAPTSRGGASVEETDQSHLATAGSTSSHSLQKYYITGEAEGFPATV
How it was run: (§1)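 Recombinant human ERα or ERβ (0.25 pmol) incubated with [3H]-E2 (10 nM) plus test compound, 1 h at room temperature; compound in DMSO (5% final). Nonspecific binding defined with diethylstilbestrol (10 µM). Receptor–ligand complexes captured on hydroxyapatite, washed, resuspended in ethanol, counted by liquid scintillation.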

[3] = target: Estrogen receptor beta (Homo sapiens) (UniProt Q92731); test: Displacement of [3H]estradiol from human recombinant ERbeta assessed as relative binding affinity after 1 hr by liquid scintillation counting relative to estradiol; how it was run: as §1
[4] = target: T2, 17-beta-hydroxysteroid dehydrogenase type 2 (Homo sapiens) (UniProt P37059); test: Inhibition of 17beta-HSD2; settings: concentration not given here
T2 sequence (whole entry): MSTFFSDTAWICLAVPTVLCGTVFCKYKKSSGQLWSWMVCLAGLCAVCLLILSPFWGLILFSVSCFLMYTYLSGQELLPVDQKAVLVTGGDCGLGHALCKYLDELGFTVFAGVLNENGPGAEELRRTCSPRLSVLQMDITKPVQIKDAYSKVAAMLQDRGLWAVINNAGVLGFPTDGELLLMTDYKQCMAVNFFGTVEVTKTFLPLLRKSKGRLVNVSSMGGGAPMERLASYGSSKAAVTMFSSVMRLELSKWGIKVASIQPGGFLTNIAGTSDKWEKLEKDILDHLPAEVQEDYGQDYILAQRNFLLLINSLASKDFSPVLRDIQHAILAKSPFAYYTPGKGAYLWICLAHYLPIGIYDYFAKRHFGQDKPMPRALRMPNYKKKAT
How it was run: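 Human placental microsomal fraction (150,000 g) with NAD+ 1500 µM, 37 °C, in 50 mM phosphate buffer containing 20% glycerol and 1 mM EDTA; DMSO 1% final. Started with unlabelled plus [3H]-E2 (500 nM final), run 20 min, stopped with HgCl2, ether-extracted. E1/E2 separated by HPLC with radioflow detection; % conversion = E1/(E1+E2)×100. At least three independent experiments.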

[5] = target: T2, 17-beta-hydroxysteroid dehydrogenase type 2 (Homo sapiens); test: Inhibition of human placental 17beta-HSD2 assessed as formation of [2,4,6,7-3H]-estrone using [2,4,6,7-3H]-estradiol as substrate at 1 uM after 20 mins by radio flow detector-based HPLC analysis in presence of NAD+ as cofactor
[6] = target: T3, 17-beta-hydroxysteroid dehydrogenase type 1 (Homo sapiens) (UniProt P14061); test: Inhibition of human placental 17beta-HSD1 using [2,4,6,7-3H]-estrone as substrate at 1 uM after 10 mins by radio flow detector-based HPLC analysis in presence of NADH as cofactor
T3 sequence (whole entry): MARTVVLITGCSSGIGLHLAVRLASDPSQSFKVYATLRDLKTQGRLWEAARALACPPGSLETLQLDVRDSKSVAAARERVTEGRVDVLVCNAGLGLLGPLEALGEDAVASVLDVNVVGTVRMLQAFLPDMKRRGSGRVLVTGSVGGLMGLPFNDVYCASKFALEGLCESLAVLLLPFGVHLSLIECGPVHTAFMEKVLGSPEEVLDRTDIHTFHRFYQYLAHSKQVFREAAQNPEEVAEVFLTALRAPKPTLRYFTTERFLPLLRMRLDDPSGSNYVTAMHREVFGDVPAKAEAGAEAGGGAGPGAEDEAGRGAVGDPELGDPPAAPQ
How it was run: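 Placental enzyme from the cytosolic fraction after ammonium sulfate precipitation. Incubated with NADH 500 µM, test compound and unlabelled plus [3H]-E1 (500 nM final), 10 min at 37 °C. Stopped, extracted, and steroids separated by HPLC with radioflow detection, as for the type 2 assay.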

[7] = target: T4, 17-beta-hydroxysteroid dehydrogenase type 1 (Homo sapiens, UniProt P14061); test: Inhibition of human placental 17beta-HSD1 using [2,4,6,7-3H]-estrone as substrate after 10 mins by radio flow detector-based HPLC analysis in presence of NADH as cofactor
T4 sequence (P14061 whole entry): T3 sequence (whole entry)
How it was run: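 Enzyme was the ammonium sulfate–precipitated cytosolic fraction of fresh homogenised human placenta. It was incubated at 37 °C for 10 min with NADH (500 µM), inhibitor, and unlabelled plus [3H]-E1 (final 500 nM, 0.15 µCi). Reaction stopped with HgCl2, then ether extraction. E1/E2 were separated by HPLC with radioflow detection.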

[8] = target: T5, 17-beta-hydroxysteroid dehydrogenase type 2 (Homo sapiens, UniProt P37059); test: Inhibition of human placental 17beta-HSD2 assessed as formation of [2,4,6,7-3H]-estrone using [2,4,6,7-3H]-estradiol as substrate after 20 mins by radio flow detector-based HPLC analysis in presence of NAD+ as cofactor
T5 sequence (P37059 whole entry): T2 sequence (whole entry)

Sequence of Estrogen receptor beta (Homo sapiens) (Q92731 whole entry): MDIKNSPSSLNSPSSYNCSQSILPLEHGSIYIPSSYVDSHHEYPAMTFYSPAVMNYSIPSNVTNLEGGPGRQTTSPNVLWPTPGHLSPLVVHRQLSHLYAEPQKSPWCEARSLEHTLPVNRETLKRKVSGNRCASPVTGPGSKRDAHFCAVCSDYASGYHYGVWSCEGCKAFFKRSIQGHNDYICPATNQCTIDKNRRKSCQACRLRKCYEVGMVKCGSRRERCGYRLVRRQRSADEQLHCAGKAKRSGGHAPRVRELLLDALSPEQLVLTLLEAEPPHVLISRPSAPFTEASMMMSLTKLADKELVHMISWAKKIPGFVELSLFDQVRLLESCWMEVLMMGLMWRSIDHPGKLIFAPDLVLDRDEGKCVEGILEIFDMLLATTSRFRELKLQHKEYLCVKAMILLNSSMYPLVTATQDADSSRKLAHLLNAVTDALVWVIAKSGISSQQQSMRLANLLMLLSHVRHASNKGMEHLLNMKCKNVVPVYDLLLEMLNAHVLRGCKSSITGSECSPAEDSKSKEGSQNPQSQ

SMILES | Ratio IC50 [1] | RBA [2] [%] | RBA [3] [%] | further results
CN(Cc1cccc(O)c1)C(=O)c1ccc(-c2cccc(F)c2)s1 | 10 | < 0.1 | < 0.1 | –
Cn1nc(-c2cccc(O)c2)nc1-c1ccc(-c2cccc(O)c2)s1 | – | – | – | inhibition [4]: 30%
CN(Cc1cccc(O)c1)C(=O)c1ccc(-c2ccccc2)s1 | – | < 0.1 | < 0.1 | –
CN(Cc1cccc(O)c1)C(=O)c1cccc(-c2ccc(O)cc2)c1 | – | < 0.1 | < 0.1 | –
COc1cccc(-c2ccc(C(=O)N(C)Cc3ccccc3)s2)c1 | – | < 0.1 | < 0.1 | –
CN(Cc1cccc(O)c1)C(=O)c1ccc(-c2ccccc2O)s1 | 20 | < 0.1 | < 0.1 | –
CN(Cc1ccccc1)C(=O)c1ccc(-c2cccc(O)c2)s1 | – | < 0.1 | < 0.1 | –
COc1cccc(-c2ccc(C(=O)N(C)Cc3cccc(O)c3)s2)c1F | 73 | < 0.1 | < 0.1 | –
CN(Cc1cccc(O)c1)C(=O)c1ccc(-c2ccc(F)cc2)s1 | – | < 0.1 | < 0.1 | –
COc1cccc(CN(C)C(=O)c2ccc(-c3ccccc3)s2)c1 | – | < 0.1 | < 0.1 | –
COc1ccccc1-c1ccc(C(=O)N(C)Cc2ccccc2)s1 | – | < 0.1 | < 0.1 | –
C[C@]12CC[C@@H]3c4ccc(O)cc4CC[C@H]3[C@@H]1CC[C@@]21CCCC(=O)O1 | – | < 0.1 | < 0.1 | inhibition [5]: 65%; inhibition [4]: 62%
COc1ccc(-c2ccc(C(=O)N(C)Cc3ccccc3)s2)cc1 | – | < 0.1 | < 0.1 | –
CN(Cc1ccccc1)C(=O)c1ccc(-c2ccc(O)cc2)s1 | – | < 0.1 | < 0.1 | –
CN(Cc1cccc(O)c1)C(=O)c1ccc(-c2ccc(C#N)cc2)s1 | – | < 0.1 | < 0.1 | –
CN(Cc1cccc(O)c1)C(=O)c1ccc(-c2cccc(N(C)C)c2)s1 | 75 | < 0.1 | < 0.1 | –
COc1cccc(CN(C)C(=O)c2ccc(-c3cccc(OC)c3)s2)c1 | > 250 | < 0.1 | < 0.1 | –
CN(Cc1cccc(O)c1)C(=O)c1ccc(-c2cccc(O)c2F)s1 | – | < 0.1 | < 0.1 | –

SMILES | Ratio IC50 [1] | RBA [2] [%] | RBA [3] [%] | further results
Cn1nc(-c2cccc(O)c2)nc1-c1ccc(-c2cccc(O)c2)cc1 | – | – | – | inhibition [4]: 42%
CN(Cc1cccc(O)c1)C(=O)c1cccc(-c2cccc(O)c2)c1 | 8 | < 0.1 | < 0.1 | –
CN(C(=O)Cc1cccc(O)c1)c1cccc(-c2ccc(O)cc2)c1 | – | < 0.1 | < 0.1 | inhibition [5]: 39%; inhibition [6]: inactive
COc1ccc(-c2ccc(C(=O)N(C)Cc3cccc(O)c3)s2)cc1 | > 250 | < 0.1 | < 0.1 | –
CN(Cc1cccc(O)c1)C(=O)c1ccc(-c2ccc(O)cc2)s1 | 15 | < 0.1 | < 0.1 | –
CN(Cc1cccc(O)c1)C(=O)c1ccc(-c2cccc(O)c2)cc1 | – | < 0.1 | < 0.1 | –
Cc1cccc(-c2ccc(C(=O)N(C)Cc3cccc(O)c3)s2)c1 | 65 | < 0.1 | < 0.1 | –
CN(Cc1cccc(O)c1)C(=O)c1ccc(-c2cccc(O)c2)s1 | 14 | < 0.1 | < 0.1 | IC50 [7]: 5.45 µM
COc1cccc(CN(C)C(=O)c2ccc(-c3ccc(C#N)cc3)s2)c1 | – | < 0.1 | < 0.1 | inhibition [5]: inactive; inhibition [6]: inactive
COc1cccc(CN(C)C(=O)c2ccc(-c3ccccc3OC)s2)c1 | – | < 0.1 | < 0.1 | inhibition [5]: 49%; inhibition [6]: inactive
COc1cccc(CN(C)C(=O)c2ccc(-c3cccc(OC)c3)cc2)c1 | – | < 0.1 | < 0.1 | –
CN1C(=O)C[C@@H](c2ccccc2)[C@H]1[C@H](O)c1ccc(-c2cccnc2)s1 | – | – | – | IC50 [8]: 0.05 µM
COc1cccc(CN(C)C(=O)c2ccc(-c3cccc(C)c3)cc2)c1 | > 375 | < 0.1 | < 0.1 | –
CN(Cc1ccccc1)C(=O)c1ccc(-c2ccccc2O)s1 | – | < 0.1 | < 0.1 | –
Cc1cccc(-c2ccc(C(=O)N(C)Cc3cccc(O)c3)cc2)c1 | – | < 0.1 | < 0.1 | –
COc1cccc(CN(C)C(=O)c2cccc(-c3cccc(OC)c3)c2)c1 | – | < 0.1 | < 0.1 | –
COc1ccc(-c2cccc(C(=O)N(C)Cc3cccc(OC)c3)c2)cc1 | – | < 0.1 | < 0.1 | inhibition [5]: 11%; inhibition [6]: inactive
COc1ccc(-c2ccc(C(=O)N(C)Cc3cccc(OC)c3)s2)cc1 | – | < 0.1 | < 0.1 | –
